The text below walks through data of ChEMBL document CHEMBL1921710, “Anti-staphylococcal activity and β-lactam resistance attenuating capacity of structural analogues of (-)-epicatechin gallate” (2011).

Values after ≈ are worked out from the molar mass of the structure shown. Active and inactive are the calls of the source. The rule behind the calls is not given here.

Experiment [1] has as its system Staphylococcus aureus. In words: Potentiation of oxacillin-induced antistaphylococcal activity against epidemic Staphylococcus aureus isolate 16 at 12.5 ug/mL by CLSI broth microplate assay. The class given is functional, organism-based. The method, boiled down: (§1)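 Oxacillin MIC against EMRSA-16 with the analogue held at a fixed concentration. Run in 96-well trays with about 10^4 CFU in 100 μl Mueller–Hinton broth containing 2% w/v NaCl. Compounds were dissolved in 60% v/v EtOH before dilution into broth.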

The test system of experiment [2] is Staphylococcus aureus. The experiment in a line: Antistaphylococcal activity against epidemic Staphylococcus aureus isolate 16 by CLSI broth microplate assay. The class given is functional. An outline of the steps: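 MIC against MRSA clinical isolate EMRSA-16, measured by CLSI broth microplate dilution. Compounds were dissolved in 60% v/v EtOH, then diluted into broth.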

Experiment [3] concerns Staphylococcus aureus. In words: Potentiation of oxacillin-induced antistaphylococcal activity against epidemic Staphylococcus aureus isolate 16 at 6.25 ug/mL by CLSI broth microplate assay. The class given is functional, organism-based. An outline of the steps: as §1

As for `O=C(N[C@@H]1Cc2c(O)cc(O)cc2O[C@@H]1c1ccc(O)c(O)c1)c1cc(O)c(O)c(O)c1`, in the experiment on Staphylococcus aureus [1], the result was Active.

Compound `O=C(O[C@@H]1Cc2c(O)cc(O)cc2O[C@@H]1c1ccc(O)c(O)c1)c1cc(O)c(O)c(O)c1` [EPICATECHIN GALLATE] registered an MIC in the experiment with Staphylococcus aureus [2] of 128 µg/mL (≈ 289 µM). In addition, the result in the experiment with Staphylococcus aureus [1] was Active.

In the experiment on Staphylococcus aureus [2], `Cc1onc(-c2ccccc2)c1C(=O)N[C@@H]1C(=O)N2[C@@H]1SC(C)(C)[C@@H]2C(=O)O` [OXACILLIN] displayed an MIC of 512 µg/mL (≈ 1280 µM).

`O=C(O[C@@H]1Cc2c(O)cc(O)cc2O[C@@H]1c1cccc(O)c1)c1cc(O)c(O)c(O)c1`: in the experiment on Staphylococcus aureus [2], it took 128 µg/mL (≈ 300 µM) to inhibit growth (MIC). Moreover, the result with Staphylococcus aureus [1] was Active.

`O=C(O[C@@H]1Cc2ccccc2O[C@@H]1c1ccccc1)c1cc(O)c(O)c(O)c1` returned an MIC in the experiment with Staphylococcus aureus [2] of 16 µg/mL (≈ 42.3 µM). Also, the outcome in the experiment on Staphylococcus aureus [1] and in the experiment on Staphylococcus aureus [3] was Active.

On to `O=C(O[C@@H]1Cc2c(O)cc(O)cc2O[C@@H]1c1ccccc1)c1cc(O)c(O)c(O)c1`, for which inhibition of growth against Staphylococcus aureus [2] (MIC) required 64 µg/mL (≈ 156 µM). The outcome in the experiment on Staphylococcus aureus [1] and in the experiment on Staphylococcus aureus [3] was Active.

As to `O=C(O[C@@H]1Cc2ccccc2O[C@H]1c1ccccc1)c1cc(O)c(O)c(O)c1`, inhibition of growth against Staphylococcus aureus [2] (MIC) required 16 µg/mL (≈ 42.3 µM). Moreover, the result in the experiment on Staphylococcus aureus [1] and in the experiment on Staphylococcus aureus [3] was Active.

In turn, `O=C(O[C@@H]1Cc2c(O)cc(O)cc2O[C@@H]1c1cc(O)cc(O)c1)c1cc(O)c(O)c(O)c1` yielded an MIC in the experiment with Staphylococcus aureus [2] of 128 µg/mL (≈ 289 µM). The result with Staphylococcus aureus [1] was Active.

For orientation: MIC means the lowest concentration that inhibits growth of the organism.
